Results from ChEMBL document CHEMBL1142281, “New 1,2,3,4-tetrahydroisoquinoline derivatives as modulators of proteolytic cleavage of amyloid precursor proteins” (Bioorg Med Chem, 2008).
Active and inactive are the calls of the source. The rule behind the calls is not given here.

Tests used:
[1] = Inhibition of monoamino oxidase B from F344/N rat brain cortex
[2] = Lipophilicity, log P of the compound; format: physicochemical; settings: octanol/water
T20 = test: Inhibition of gamma secretase in T20 cells assessed as amyloid precursor protein cleavage at 10 uM after 24 hrs by luciferase reporter gene assay; format: cell-based; set-up: scale not given: the % may be the effect or the level left
How it was run: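 T20 cells (stable C99-luciferase reporter line, kept in hygromycin/blasticidin/zeocin medium) plated 2 × 10⁴/well and held 24 h at 37 °C. Compounds added at 10 µM final with tetracycline 1 µg/ml for 24 h at 37 °C. Luminescence read with Steady-Glo reagent as fold luciferase activation versus DMSO; triplicates.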

[3] = Increase in sAPP alpha secretion in gamma-30 cells; format: functional, cell-based
How it was run: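 Conditioned media from c-30 cells (full-length APP with human PS1, Aph-1a2, Pen-2), normalised to lysate protein content. Immunoprecipitated with rabbit polyclonal anti-Ab1–17, separated by SDS–PAGE and Western blotted with mouse monoclonal 6E10 to detect sAPPa.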

[4] = biological target: Mitogen-activated protein kinase; ERK1/ERK2 (Homo sapiens) (UniProt P27361+P28482); test: Activation of ERK1/2 in T20 cells at 10 uM relative to nontreated cells; format: cell-based
Chain of Mitogen-activated protein kinase; ERK1/ERK2 (Homo sapiens) (P27361 whole entry, looked up): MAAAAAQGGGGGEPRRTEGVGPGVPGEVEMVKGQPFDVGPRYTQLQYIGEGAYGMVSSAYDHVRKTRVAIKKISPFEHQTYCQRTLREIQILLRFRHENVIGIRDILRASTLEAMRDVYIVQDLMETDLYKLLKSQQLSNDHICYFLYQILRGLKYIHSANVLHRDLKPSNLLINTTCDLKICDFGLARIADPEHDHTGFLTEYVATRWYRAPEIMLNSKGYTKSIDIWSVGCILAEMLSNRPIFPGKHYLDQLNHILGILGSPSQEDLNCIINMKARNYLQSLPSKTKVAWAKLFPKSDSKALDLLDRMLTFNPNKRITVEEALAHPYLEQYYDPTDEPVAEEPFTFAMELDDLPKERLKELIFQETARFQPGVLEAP
Chain of Mitogen-activated protein kinase; ERK1/ERK2 (Homo sapiens) (P28482 whole entry, looked up): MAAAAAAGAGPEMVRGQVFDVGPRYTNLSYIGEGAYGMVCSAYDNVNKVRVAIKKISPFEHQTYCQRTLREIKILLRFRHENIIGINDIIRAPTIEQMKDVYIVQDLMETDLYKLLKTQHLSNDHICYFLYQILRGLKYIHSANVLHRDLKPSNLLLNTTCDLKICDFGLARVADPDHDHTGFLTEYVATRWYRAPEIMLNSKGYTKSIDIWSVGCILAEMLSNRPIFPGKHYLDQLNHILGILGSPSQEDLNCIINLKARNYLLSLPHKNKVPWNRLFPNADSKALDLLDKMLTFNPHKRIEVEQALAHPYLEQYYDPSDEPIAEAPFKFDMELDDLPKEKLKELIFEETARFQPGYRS
How it was run: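 T20 cells plated at 5 × 10⁵/well, grown 18 h at 37 °C, then 18 h with tetracycline 1 µg/ml. Medium switched to DMEM with 0.5% FBS and compounds added at 10 µM. Lysis in Tris-HCl pH 8.0 buffer with Triton X-100 and inhibitors; 50 lg protein run on 12% SDS-PAGE and immunoblotted for phospho-ERK1/2 and total ERK1/2. Read-out p-ERK/ERK % of untreated; three experiments.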

Row | SMILES | IC50 [1] [µM] | logP [2] | Activity (T20) [%] | Activity [3] | Activity [4] [%]
1 | C#CCN1CCc2ccc(OC(=O)N3CCCC3)cc2C1 | 13.9 | 2.23 |  |  | 
2 | O=C(Oc1ccc2c(c1)CN(CC1CC1)CC2)N1CCCC1 | 14.9 | 2.67 |  |  | 
3 | O=C(Oc1ccc2c(c1)CN(CC1CC1)CC2)N1CCOCC1 | 18.5 | 2.29 | 35 | Active | 138
4 | O=C(Oc1ccc2c(c1)CN(CC1CC1)CC2)N1CCCCC1 | 11.6 | 3.09 | 35 | Active | 155
5 | C#CCN1CCc2ccc(OC(=O)N(C)CC)cc2C1 | 21.5 | 2.25 |  |  | 
6 | CCN(C)C(=O)Oc1ccc2c(c1)CN(CC1CC1)CC2 | 12.8 | 2.69 | 35 | Active | 131
7 | C#CCN1CCc2ccc(OC(=O)N3CCCCC3)cc2C1 | 15.7 | 2.63 |  |  | 
8 | C#CCN[C@@H]1CCc2ccccc21 [RASAGILINE] | 2.1 | 2.29 |  |  | 131
9 | C#CCN1CCc2ccc(OC(=O)N3CCOCC3)cc2C1 | 18.7 | 1.57 |  |  | 
